# Calls of active or inactive are those of the source.
# Legend:
# [1] = target: T1, Mu-type opioid receptor (Mus musculus, UniProt P42866); assay: Antagonist activity at mouse mu opioid receptor expressed in CHO cell membrane assessed as reduction in DAMGO-induced […]-GTPgammaS binding incubated for 1.5 hrs by liquid scintillation counting method; format: functional, cell membranes
# [2] = target: T1, Mu-type opioid receptor; assay: Binding affinity to mouse mu opioid receptor expressed in CHO cells in presence of naltrexone incubated for 1.5 hrs by competitive radioligand binding assay; format: cell-based
# Method in brief: (§1)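 Competition binding. Membranes (30 μg protein) from CHO cells with mouse MOR or KOR, or human DOR. Incubated with radioligand and varying test concentrations in TME buffer, pH 7.4, 1.5 h at 30 °C. Filtration harvest. Nonspecific binding defined with 5 μM naltrexone (MOR), U50,488 (KOR) or SNC80 (DOR). IC₅₀ by nonlinear regression, converted to Ki by Cheng-Prusoff. Selectivity ratios taken from these Ki values. At least three independent experiments.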
# [3] = target: Delta-type opioid receptor (Homo sapiens, UniProt P41143); assay: Binding affinity to human delta opioid receptor in presence of SNC80 incubated for 1.5 hrs by competitive radioligand binding assay; method in brief: as §1
# [4] = target: Kappa-type opioid receptor (Mus musculus, UniProt P33534); assay: Binding affinity to mouse kappa opioid receptor expressed in CHO cells in presence of U50488 incubated for 1.5 hrs by competitive radioligand binding assay; format: cell-based; method in brief: as §1
# [5] = Selectivity index, ratio of Ki for binding affinity to human delta opioid receptor to Ki for binding affinity to mouse mu opioid receptor; method in brief: as §1
# [6] = organism: Mus musculus; assay: Selectivity index, ratio of Ki for binding affinity to mouse kappa opioid receptor to Ki for binding affinity to mouse mu opioid receptor; method in brief: as §1
# [7] = target: Mu-type opioid receptor (Mus musculus) (UniProt P42866); assay: Antagonist activity at mouse mu opioid receptor expressed in CHO cell membrane assessed as reduction in DAMGO-induced […]-GTPgammaS binding by measuring maximal efficacy incubated for 1.5 hrs by liquid scintillation counting method relative to control; format: functional, cell membranes
# Method in brief: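 [³⁵S]GTPγS binding. Membranes (10 μg protein) from CHO cells expressing MOR, KOR or DOR. Buffer TME (50 mM Tris, 3 mM MgCl₂, 0.2 mM EGTA, pH 7.4) with 100 mM NaCl, 20 μM GDP and 0.1 nM [³⁵S]GTPγS. Test compound at varying concentrations. Incubation 1.5 h at 30 °C. Nonspecific binding with 20 μM unlabeled GTPγS. Reference full agonist at 3 μM: DAMGO (MOR), U50488H (KOR), SNC80 (DOR). Filtration, then scintillation counting. Duplicates, at least three repeats.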
# [8] = system: Mus musculus; assay: Antinociceptive activity against Swiss Webster mouse assessed as tail withdrawal latency from warm water by measuring maximum possible effect at 10 mg/kg, sc measured after 20 mins by warm water tail immersion assay; format: functional
# Method in brief: (§2)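 Male Swiss Webster mice, 5–8 weeks, 25–35 g, 6 per group. Tail immersed (distal third) in water at 56 ± 0.1 °C. Mice included only with baseline latency 2–4 s. Compound 10 mg/kg s.c.; in the challenge arm it was given 5 min before morphine 10 mg/kg s.c. Latency read 20 min after injection, 10-s cutoff. %MPE = (test − control)/(10 − control) × 100. Dunnett-corrected one-way ANOVA.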
# [9] = system: Mus musculus; assay: Antinociceptive activity against sc dosed Swiss Webster mouse model assessed as effect on morphine induced antinociception by measuring tail withdrawal latency from warm water incubated for 5 mins followed by morphine addition measured after 20 mins by warm water tail immersion assay; format: functional; conditions: time 25.0 min; method in brief: as §2
# [10] = system: Mus musculus; assay: Gastroprokinetic activity in Swiss Webster mouse assessed as stimulation of gastrointestinal motility by measuring time required to defecation of red fecal pellet at 10 mg/kg, sc incubated for 5 mins followed by morphine addition at 10 mg/kg and measured after 20 mins by carmine red dye assay; format: functional; conditions: time 25 min
# Method in brief: (§3)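 Male Swiss Webster mice, 5–6 per group, housed singly. Compound or vehicle given s.c. or by oral gavage 5 min before morphine (10 or 5 mg/kg) or vehicle. 20 min after morphine, 0.2 mL of 6% carmine red in 0.5% CMC given orally (time 0). Time to first red pellet recorded, 6-h cutoff. Dunnett-corrected one-way ANOVA.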
# [11] = system: Mus musculus; assay: Gastroprokinetic activity in Swiss Webster mouse assessed as stimulation of gastrointestinal motility by measuring time required to defecation of red fecal pellet at 10 mg/kg, po incubated for 5 mins followed by morphine addition at 10 mg/kg and measured after 20 mins by carmine red dye assay; format: functional; conditions: time 25 min; method in brief: as §3
# [12] = system: Mus musculus; assay: Reversal of morphine induced constipation in Swiss Webster mouse at 10 mg/kg, po for 5 mins followed by morphine addition measured after 20 mins by carmine red dye assay relative to control; format: functional; conditions: time 25 min; method in brief: as §3
SMILES,EC50 [1],Ki [2],Ki [3],Ki [4],Ratio Ki [5],Ratio Ki [6],Emax [7],Activity [8],Activity [9],MPE [8],Time [10],Time [11],Activity [12]
O=C(N[C@H]1CC[C@@]2(O)[C@H]3Cc4ccc(O)c5c4[C@@]2(CCN3CC2CC2)[C@H]1O5)c1cnc[nH]1,4.42 nM,1.11 nM,32.5 nM,2.76 nM,29,2,20.7%,inactive,inactive,,,,
O=C(CCc1cc[nH]n1)N[C@@H]1CC[C@@]2(O)[C@H]3Cc4ccc(O)c5c4[C@@]2(CCN3CC2CC2)[C@H]1O5,2.76 nM,0.21 nM,42.2 nM,2 nM,202,10,13.2%,inactive,inactive,,,,
O=C(CCc1ncc[nH]1)N[C@@H]1CC[C@@]2(O)[C@H]3Cc4ccc(O)c5c4[C@@]2(CCN3CC2CC2)[C@H]1O5,1.24 nM,0.57 nM,55.8 nM,0.57 nM,99,1,17.7%,inactive,inactive,,,,
O=C(CCc1cc[nH]n1)N[C@H]1CC[C@@]2(O)[C@H]3Cc4ccc(O)c5c4[C@@]2(CCN3CC2CC2)[C@H]1O5,4.22 nM,0.5 nM,217 nM,2.75 nM,433,6,22.2%,inactive,inactive,,,,
O=C(N[C@H]1CC[C@@]2(O)[C@H]3Cc4ccc(O)c5c4[C@@]2(CCN3CC2CC2)[C@H]1O5)c1cc[nH]n1,2.33 nM,0.61 nM,21.2 nM,1.05 nM,35,2,19.6%,inactive,inactive,,,,
O=C(CCc1ncc[nH]1)N[C@H]1CC[C@@]2(O)[C@H]3Cc4ccc(O)c5c4[C@@]2(CCN3CC2CC2)[C@H]1O5,4.26 nM,0.69 nM,3.94 nM,0.79 nM,6,1,21.7%,inactive,inactive,,,,
O=C(Cc1cnc[nH]1)N[C@@H]1CC[C@@]2(O)[C@H]3Cc4ccc(O)c5c4[C@@]2(CCN3CC2CC2)[C@H]1O5,4.64 nM,0.82 nM,74.5 nM,4.82 nM,91,6,20.9%,inactive,inactive,,,,
O=C(Cc1cc[nH]n1)N[C@@H]1CC[C@@]2(O)[C@H]3Cc4ccc(O)c5c4[C@@]2(CCN3CC2CC2)[C@H]1O5,2.5 nM,0.2 nM,36.8 nM,5.05 nM,186,26,20.4%,,inactive,39.3%,,,
O=C(Cc1ncc[nH]1)N[C@H]1CC[C@@]2(O)[C@H]3Cc4ccc(O)c5c4[C@@]2(CCN3CC2CC2)[C@H]1O5,1.81 nM,0.83 nM,17.7 nM,3.45 nM,21,4,19.2%,,,36.9%,,,
O=C(CCc1cnc[nH]1)N[C@H]1CC[C@@]2(O)[C@H]3Cc4ccc(O)c5c4[C@@]2(CCN3CC2CC2)[C@H]1O5,9.47 nM,0.2 nM,21.5 nM,1.21 nM,106,6,25.4%,inactive,inactive,,,,
O=C(CCc1cnc[nH]1)N[C@@H]1CC[C@@]2(O)[C@H]3Cc4ccc(O)c5c4[C@@]2(CCN3CC2CC2)[C@H]1O5,3.19 nM,0.6 nM,35.5 nM,1.8 nM,60,3,15.7%,inactive,inactive,,,,
O=C(CCc1cn[nH]c1)N[C@H]1CC[C@@]2(O)[C@H]3Cc4ccc(O)c5c4[C@@]2(CCN3CC2CC2)[C@H]1O5,12.3 nM,1.09 nM,91.2 nM,39.5 nM,83,36,14.2%,inactive,inactive,,,,
O=C(Cc1cn[nH]c1)N[C@H]1CC[C@@]2(O)[C@H]3Cc4ccc(O)c5c4[C@@]2(CCN3CC2CC2)[C@H]1O5,8.17 nM,0.88 nM,3440 nM,104 nM,3920,118,28.4%,inactive,inactive,,172 min,70 min,39%
O=C(N[C@H]1CC[C@@]2(O)[C@H]3Cc4ccc(O)c5c4[C@@]2(CCN3CC2CC2)[C@H]1O5)c1cn[nH]c1,1.24 nM,0.59 nM,37.5 nM,4.7 nM,64,8,23.1%,inactive,inactive,,,,
O=C(N[C@@H]1CC[C@@]2(O)[C@H]3Cc4ccc(O)c5c4[C@@]2(CCN3CC2CC2)[C@H]1O5)c1cc[nH]n1,1.83 nM,0.28 nM,14.5 nM,0.95 nM,52,3,10.9%,inactive,inactive,,,,
O=C(N[C@@H]1CC[C@@]2(O)[C@H]3Cc4ccc(O)c5c4[C@@]2(CCN3CC2CC2)[C@H]1O5)c1cn[nH]c1,1.77 nM,0.65 nM,46.8 nM,2.51 nM,72,4,16.3%,inactive,inactive,,,,
O=C(Cc1cnc[nH]1)N[C@H]1CC[C@@]2(O)[C@H]3Cc4ccc(O)c5c4[C@@]2(CCN3CC2CC2)[C@H]1O5,3.61 nM,1.34 nM,79.4 nM,3.57 nM,59,3,21%,inactive,inactive,,,,
O=C(Cc1ncc[nH]1)N[C@@H]1CC[C@@]2(O)[C@H]3Cc4ccc(O)c5c4[C@@]2(CCN3CC2CC2)[C@H]1O5,2.07 nM,0.48 nM,89.8 nM,5.17 nM,188,11,23.5%,inactive,inactive,,,,
O=C(Cc1cn[nH]c1)N[C@@H]1CC[C@@]2(O)[C@H]3Cc4ccc(O)c5c4[C@@]2(CCN3CC2CC2)[C@H]1O5,,0.17 nM,66.6 nM,13.9 nM,390,82,22.2%,inactive,inactive,,174 min,69 min,40%
O=C(CCc1cn[nH]c1)N[C@@H]1CC[C@@]2(O)[C@H]3Cc4ccc(O)c5c4[C@@]2(CCN3CC2CC2)[C@H]1O5,4.28 nM,0.3 nM,97.8 nM,12.3 nM,322,40,10.7%,inactive,inactive,,,,

# Source: ChEMBL document CHEMBL5046294, “Rational Design, Chemical Syntheses, and Biological Evaluations of Peripherally Selective Mu Opioid Receptor Ligands as Potential Opioid Induced Constipation Treatment” (J Med Chem, 2022)
